Source: ChEMBL document CHEMBL1275434, “In vitro evaluation of CBR-2092, a novel rifamycin-quinolone hybrid antibiotic: studies of the mode of action in Staphylococcus aureus” (Antimicrob Agents Chemother, 2008)
Converted amounts (≈) assume the structure as drawn.

Assays:
[1] = test system: Staphylococcus aureus; assay: Antimicrobial activity against Staphylococcus aureus CB815 harboring rpoB H481Y, gyrA […] and parC S80F mutant genes; assay type: functional
[2] = test system: Staphylococcus aureus; assay: Antimicrobial activity against Staphylococcus aureus CB370 harboring rpoB H481Y mutant gene; assay type: functional
[3] = test system: Staphylococcus aureus; assay: Antimicrobial activity against Staphylococcus aureus CB1947 harboring rpoB H481Y, gyrA S84L, E697 deficient gyrA, parC G167V mutant genes selected after CBR-2092 exposure for 20 days; conditions: CB1947, 480 h
[4] = test system: Staphylococcus aureus; assay: Antimicrobial activity against Staphylococcus aureus CB1953 harboring rpoB H481Y, gyrA S84L, gyrA V598I, parC S80F, parC R570H mutant genes selected after CBR-2092 exposure for 7 days; assay type: functional; conditions: CB1953, 168 h
[5] = test system: Staphylococcus aureus; assay: Antimicrobial activity against Staphylococcus aureus CB1952 harboring rpoB S486L, gyrA […], gyrA E88Q, gyrA G532S, parC S80F, parC E84L mutant genes selected after CBR-2092 exposure for 21 days; assay type: functional; conditions: CB1952, 504 h
[6] = test system: Staphylococcus aureus; assay: Antimicrobial activity against Staphylococcus aureus CB814 harboring […] and parC S80F mutant genes; assay type: functional
[7] = test system: Staphylococcus aureus; assay: Antimicrobial activity against Staphylococcus aureus CB1954 harboring rpoB H481Y, gyrA S84L, K809 deficient gyrA, parC S80F, parC A523D mutant genes selected after CBR-2092 exposure for 7 days; assay type: functional; conditions: CB1954, 168 h
Outline: (§1)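 CLSI broth microdilution MIC in cation-adjusted Mueller-Hinton (MHII) broth supplemented with 0.002% (vol/vol) polysorbate 80, included to limit compound loss to plastic surfaces.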

[8] = test system: Staphylococcus aureus; assay: Antimicrobial activity against Staphylococcus aureus CB1884; assay type: functional
[9] = test system: Staphylococcus aureus; assay: Antimicrobial activity against Staphylococcus aureus CB809 harboring rpoB H481Y and parC S80F mutant genes by broth microdilution method
[10] = test system: Staphylococcus aureus; assay: Antimicrobial activity against Staphylococcus aureus CB812 harboring rpo B H481Y and gyrA S84L mutant genes by broth microdilution method; assay type: functional; outline: as §1
[11] = test system: Staphylococcus aureus; assay: Antimicrobial activity against Staphylococcus aureus CB190 by broth microdilution method; assay type: functional
[12] = test system: Staphylococcus aureus; assay: Activity at Staphylococcus aureus wild-type DNA topoisomerase 4 subunit ParC
Outline: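 Recombinant S. aureus topoisomerase IV (wild-type ParC with ParE; specific activity 25 to 30 U per μg). Stopped with SDS/proteinase K. Linear DNA quantified on gel; CC50 is the mean of two or more assays.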

[13] = test system: Staphylococcus aureus; assay: Antimicrobial activity against Staphylococcus aureus CB808 harboring quinolone-resistant parC S80F mutant gene by broth microdilution method; assay type: functional; outline: as §1
[14] = test system: Staphylococcus aureus; assay: Activity at Staphylococcus aureus DNA topoisomerase 4 subunit ParC S80F mutant
[15] = test system: Staphylococcus aureus; assay: Antimicrobial activity against Staphylococcus aureus CB814 harboring fluoroquinolone-resistant gyrA S84L and parC S80F mutant genes by broth microdilution method; assay type: functional; outline: as §1
[16] = test system: Staphylococcus aureus; assay: Activity at Staphylococcus aureus wild-type GyrA
Outline: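 Recombinant S. aureus gyrase (wild-type GyrA with His-tagged GyrB; 250 U per μg). SDS/proteinase K stop. Gel quantitation of linear cleavage product gave CC50, the mean of two or more assays.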

[17] = test system: Staphylococcus aureus; assay: Antimicrobial activity against Staphylococcus aureus CB811 harboring quinolone-resistant gyrA S84L mutant gene by broth microdilution method; assay type: functional; outline: as §1
[18] = test system: Staphylococcus aureus; assay: Antimicrobial activity against Staphylococcus aureus CB370 harboring rifampin-resistant rpoB H481Y mutant gene by broth microdilution method; assay type: functional; outline: as §1
[19] = test system: Staphylococcus aureus; assay: Antimicrobial activity against Staphylococcus aureus CB815 harboring rpoB H481Y, gyrA S84L and parC S80F mutant genes by broth microdilution method
[20] = test system: DNA gyrase subunit A (Staphylococcus aureus), P20831 [S84L]; assay: Activity at Staphylococcus aureus wild-type GyrA S84L mutant

Row | SMILES | MIC [1] | MIC [2] | MIC [3] | MIC [4] | MIC [5] | MIC [6] | MIC [7] | MIC [8] | MIC [9] | MIC [10] | MIC [11] | CC50 [12] | MIC [13] | CC50 [14] | MIC [15] | CC50 [16] | MIC [17] | MIC [18] | MIC [19] | CC50 [20]
1 | CCBr [BROMOETHANE] | 4 µg/mL (≈ 36.7 µM) | 4 µg/mL (≈ 36.7 µM) | 4 µg/mL (≈ 36.7 µM) | 4 µg/mL (≈ 36.7 µM) | 4 µg/mL (≈ 36.7 µM) | 4 µg/mL (≈ 36.7 µM) | 4 µg/mL (≈ 36.7 µM) | 2 µg/mL (≈ 18.4 µM) | – | – | – | – | – | – | – | – | – | – | – | –
2 | COc1c(N2CCNC(C)C2)c(F)cc2c(=O)c(C(=O)O)cn(C3CC3)c12 (stereo not given) [GATIFLOXACIN] | – | – | – | – | – | – | – | – | 0.25 µg/mL (≈ 0.666 µM) | 0.12 µg/mL (≈ 0.32 µM) | 0.06 µg/mL (≈ 0.16 µM) | 220 nM | 0.25 µg/mL (≈ 0.666 µM) | 13 µM | 8 µg/mL (≈ 21.3 µM) | 700 nM | 0.12 µg/mL (≈ 0.32 µM) | 0.06 µg/mL (≈ 0.16 µM) | 8 µg/mL (≈ 21.3 µM) | 18 µM
